Our source for the fold change (FC) and inhibition values is ChEMBL document CHEMBL5653631, “A Potent and Selective ULK1 Inhibitor Suppresses Autophagy and Sensitizes Cancer Cells to Nutrient Stress” (iScience, 2018).

In assay [1] the target is Serine/threonine-protein kinase SBK1 (Homo sapiens) (UniProt Q52WX2). Nature of the assay: Inhibition of human recombinant SBK1 at 15 nM related to control ULK1.
The target of assay [2] is Maternal embryonic leucine zipper kinase (Homo sapiens) (UniProt Q14680). Nature of the assay: Inhibition of human recombinant MELK at 15 nM in presence of ATP by radiometric assay relative to control.
Maternal embryonic leucine zipper kinase (Homo sapiens), sequence (Q14680 whole entry, looked up): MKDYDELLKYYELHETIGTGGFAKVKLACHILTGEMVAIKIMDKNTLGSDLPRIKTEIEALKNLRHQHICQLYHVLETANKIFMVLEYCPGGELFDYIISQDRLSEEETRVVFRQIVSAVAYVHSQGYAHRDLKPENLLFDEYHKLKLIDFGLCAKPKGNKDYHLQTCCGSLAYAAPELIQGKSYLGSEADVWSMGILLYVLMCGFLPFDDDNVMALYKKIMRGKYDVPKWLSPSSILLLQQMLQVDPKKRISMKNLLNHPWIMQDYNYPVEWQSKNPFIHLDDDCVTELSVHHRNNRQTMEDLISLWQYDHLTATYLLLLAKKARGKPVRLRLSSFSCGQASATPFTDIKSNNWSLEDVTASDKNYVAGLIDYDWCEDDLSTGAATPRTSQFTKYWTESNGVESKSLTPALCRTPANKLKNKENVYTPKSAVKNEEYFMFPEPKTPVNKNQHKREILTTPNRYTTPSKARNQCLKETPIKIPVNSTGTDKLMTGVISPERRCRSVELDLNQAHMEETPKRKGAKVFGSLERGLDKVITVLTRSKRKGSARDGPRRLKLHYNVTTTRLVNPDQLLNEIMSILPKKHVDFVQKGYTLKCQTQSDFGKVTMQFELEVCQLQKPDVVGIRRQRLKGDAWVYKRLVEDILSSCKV
Assay [3] addresses T1, Activin receptor type-1 (Homo sapiens) (UniProt Q04771).
T1 sequence (whole entry): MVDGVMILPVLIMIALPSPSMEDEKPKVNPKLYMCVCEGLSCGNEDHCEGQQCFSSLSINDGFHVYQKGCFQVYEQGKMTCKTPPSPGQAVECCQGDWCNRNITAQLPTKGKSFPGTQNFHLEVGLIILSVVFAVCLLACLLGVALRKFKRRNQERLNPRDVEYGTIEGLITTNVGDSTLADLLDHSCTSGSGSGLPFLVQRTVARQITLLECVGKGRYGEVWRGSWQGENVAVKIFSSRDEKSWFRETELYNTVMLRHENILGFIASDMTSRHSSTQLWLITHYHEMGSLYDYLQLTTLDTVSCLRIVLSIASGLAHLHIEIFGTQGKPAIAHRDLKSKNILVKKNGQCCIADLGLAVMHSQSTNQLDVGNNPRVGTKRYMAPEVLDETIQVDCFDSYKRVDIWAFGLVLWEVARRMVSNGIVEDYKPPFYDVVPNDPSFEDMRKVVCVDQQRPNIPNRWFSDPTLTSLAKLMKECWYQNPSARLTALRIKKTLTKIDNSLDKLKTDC
In words: Inhibition of human recombinant ALK2 at 15 nM in presence of ATP by radiometric assay relative to control. The procedure, abridged:
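Panel of 327 recombinant human kinases, each assayed in vitro by radiometric activity assay in duplicate at a single inhibitor concentration per compound, chosen with reference to its ULK1 inhibition. Activity remaining was expressed as percent of vehicle control, and percent inhibition was calculated as 100 minus percent activity remaining.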

Assay [4] addresses Eukaryotic translation initiation factor 2-alpha kinase 1 (Homo sapiens) (UniProt Q9BQI3). Nature of the assay: Inhibition of human recombinant HRI at 15 nM in presence of ATP by radiometric assay relative to control.
In assay [5] the target is T2, Serine/threonine-protein kinase Chk1 (Homo sapiens) (UniProt O14757).
T2 sequence (whole entry): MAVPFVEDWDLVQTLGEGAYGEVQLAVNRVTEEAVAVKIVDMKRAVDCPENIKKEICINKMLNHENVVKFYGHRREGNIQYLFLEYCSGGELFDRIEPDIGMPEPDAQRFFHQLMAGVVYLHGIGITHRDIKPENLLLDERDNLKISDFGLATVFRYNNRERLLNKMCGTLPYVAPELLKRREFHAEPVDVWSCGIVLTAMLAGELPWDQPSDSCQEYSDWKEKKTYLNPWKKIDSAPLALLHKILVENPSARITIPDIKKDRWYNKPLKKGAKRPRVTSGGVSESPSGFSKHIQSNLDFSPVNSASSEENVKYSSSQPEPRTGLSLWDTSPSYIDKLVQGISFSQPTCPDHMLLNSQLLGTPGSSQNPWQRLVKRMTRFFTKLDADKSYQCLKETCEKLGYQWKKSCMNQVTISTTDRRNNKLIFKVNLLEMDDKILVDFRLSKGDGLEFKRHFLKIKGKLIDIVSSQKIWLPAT
In words: Inhibition of human recombinant CHK1 at 40 nM related to control ULK1.

Assay [6] addresses Casein kinase I isoform gamma-1 (Homo sapiens) (UniProt Q9HCP0). In words: Inhibition of human recombinant CK1g1 at 40 nM related to control ULK1.
The target in assay [7] is Tyrosine-protein kinase Fes/Fps (Homo sapiens) (UniProt P07332). Nature of the assay: Inhibition of human recombinant FES at 40 nM in presence of ATP by radiometric assay relative to control.
Tyrosine-protein kinase Fes/Fps (Homo sapiens), sequence (P07332 whole entry): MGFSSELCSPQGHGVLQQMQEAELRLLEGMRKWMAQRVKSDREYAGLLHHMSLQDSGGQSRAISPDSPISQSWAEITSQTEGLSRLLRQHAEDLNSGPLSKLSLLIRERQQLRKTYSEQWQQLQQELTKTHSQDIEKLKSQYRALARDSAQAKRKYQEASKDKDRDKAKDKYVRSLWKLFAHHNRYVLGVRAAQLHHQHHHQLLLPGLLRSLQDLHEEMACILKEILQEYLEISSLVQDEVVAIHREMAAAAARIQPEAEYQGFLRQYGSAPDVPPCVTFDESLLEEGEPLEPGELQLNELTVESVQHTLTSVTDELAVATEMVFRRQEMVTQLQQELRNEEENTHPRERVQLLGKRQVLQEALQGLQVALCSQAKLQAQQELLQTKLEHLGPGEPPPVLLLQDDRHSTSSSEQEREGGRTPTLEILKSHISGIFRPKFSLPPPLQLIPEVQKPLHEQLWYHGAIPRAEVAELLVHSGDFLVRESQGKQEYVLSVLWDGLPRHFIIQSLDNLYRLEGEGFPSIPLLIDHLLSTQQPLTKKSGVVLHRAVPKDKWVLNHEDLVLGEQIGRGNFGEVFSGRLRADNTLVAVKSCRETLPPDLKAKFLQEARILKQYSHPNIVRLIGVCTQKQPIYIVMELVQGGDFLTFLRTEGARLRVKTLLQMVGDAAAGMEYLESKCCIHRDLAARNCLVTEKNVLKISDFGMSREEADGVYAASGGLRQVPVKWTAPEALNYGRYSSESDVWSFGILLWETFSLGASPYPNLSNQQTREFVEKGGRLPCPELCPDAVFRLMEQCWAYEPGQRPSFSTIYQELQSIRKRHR
Assay [8] addresses T3, Dual specificity mitogen-activated protein kinase kinase 6 (Homo sapiens) (UniProt P52564).
T3 sequence (whole entry): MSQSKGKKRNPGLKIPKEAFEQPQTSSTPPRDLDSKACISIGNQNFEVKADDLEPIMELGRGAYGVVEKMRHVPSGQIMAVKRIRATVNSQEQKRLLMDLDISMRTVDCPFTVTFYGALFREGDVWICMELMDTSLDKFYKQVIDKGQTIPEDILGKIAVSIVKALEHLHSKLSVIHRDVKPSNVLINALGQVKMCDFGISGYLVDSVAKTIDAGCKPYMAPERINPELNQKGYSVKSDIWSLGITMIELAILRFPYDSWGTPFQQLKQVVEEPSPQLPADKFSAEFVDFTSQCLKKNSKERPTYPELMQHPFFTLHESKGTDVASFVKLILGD
In words: Inhibition of human recombinant MAP2K6 at 500 nM in presence of ATP by radiometric assay relative to control.

The target in assay [9] is T4, Serine/threonine-protein kinase Nek9 (Homo sapiens) (UniProt Q8TD19).
T4 sequence (whole entry): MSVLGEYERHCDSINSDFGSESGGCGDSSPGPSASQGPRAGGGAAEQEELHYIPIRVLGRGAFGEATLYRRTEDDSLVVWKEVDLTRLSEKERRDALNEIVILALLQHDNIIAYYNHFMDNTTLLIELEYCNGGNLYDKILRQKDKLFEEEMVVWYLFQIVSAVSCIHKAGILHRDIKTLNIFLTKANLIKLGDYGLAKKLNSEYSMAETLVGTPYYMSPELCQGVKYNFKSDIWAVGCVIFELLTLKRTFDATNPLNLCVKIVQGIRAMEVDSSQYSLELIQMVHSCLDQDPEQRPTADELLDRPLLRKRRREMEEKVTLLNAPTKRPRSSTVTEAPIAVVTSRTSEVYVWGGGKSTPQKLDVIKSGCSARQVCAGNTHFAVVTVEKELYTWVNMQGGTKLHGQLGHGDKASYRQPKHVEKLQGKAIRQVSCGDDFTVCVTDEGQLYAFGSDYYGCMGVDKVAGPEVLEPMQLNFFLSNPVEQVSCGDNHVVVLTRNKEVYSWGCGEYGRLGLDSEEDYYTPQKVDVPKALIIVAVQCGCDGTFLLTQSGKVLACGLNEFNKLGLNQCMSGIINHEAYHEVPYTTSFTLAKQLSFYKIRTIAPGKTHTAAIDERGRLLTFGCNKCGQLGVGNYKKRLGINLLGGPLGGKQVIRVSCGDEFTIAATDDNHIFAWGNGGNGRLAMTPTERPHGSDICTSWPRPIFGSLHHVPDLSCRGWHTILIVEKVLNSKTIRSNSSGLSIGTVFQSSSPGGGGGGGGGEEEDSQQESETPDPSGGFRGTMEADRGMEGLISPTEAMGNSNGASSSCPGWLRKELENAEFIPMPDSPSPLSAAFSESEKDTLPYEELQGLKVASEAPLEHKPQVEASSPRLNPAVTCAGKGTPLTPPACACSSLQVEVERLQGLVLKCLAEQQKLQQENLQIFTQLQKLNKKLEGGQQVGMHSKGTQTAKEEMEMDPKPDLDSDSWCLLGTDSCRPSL
Nature of the assay: Inhibition of human recombinant NEK9 at 500 nM related to control ULK1.

For assay [10], the target named is Calcium/calmodulin-dependent protein kinase kinase 1 (Homo sapiens) (UniProt Q8N5S9). Nature of the assay: Inhibition of human recombinant CaMKK1 at 500 nM related to control ULK1.
Calcium/calmodulin-dependent protein kinase kinase 1 (Homo sapiens), sequence (Q8N5S9 whole entry, looked up): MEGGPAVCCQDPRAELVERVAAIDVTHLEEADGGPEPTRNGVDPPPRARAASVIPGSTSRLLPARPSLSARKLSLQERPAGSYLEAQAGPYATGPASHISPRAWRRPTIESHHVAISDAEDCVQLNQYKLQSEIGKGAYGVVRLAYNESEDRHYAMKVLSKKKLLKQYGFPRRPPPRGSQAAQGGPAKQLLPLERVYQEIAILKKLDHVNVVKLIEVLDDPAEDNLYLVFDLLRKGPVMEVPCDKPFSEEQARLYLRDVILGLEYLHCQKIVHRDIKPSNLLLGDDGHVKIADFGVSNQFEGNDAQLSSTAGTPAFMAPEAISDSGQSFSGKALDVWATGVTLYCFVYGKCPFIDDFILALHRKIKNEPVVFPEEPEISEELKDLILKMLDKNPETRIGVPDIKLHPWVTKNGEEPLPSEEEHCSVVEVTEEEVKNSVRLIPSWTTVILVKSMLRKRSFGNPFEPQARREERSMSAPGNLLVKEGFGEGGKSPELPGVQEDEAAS

Serine/threonine-protein kinase SBK1 (Homo sapiens), sequence (Q52WX2 whole entry): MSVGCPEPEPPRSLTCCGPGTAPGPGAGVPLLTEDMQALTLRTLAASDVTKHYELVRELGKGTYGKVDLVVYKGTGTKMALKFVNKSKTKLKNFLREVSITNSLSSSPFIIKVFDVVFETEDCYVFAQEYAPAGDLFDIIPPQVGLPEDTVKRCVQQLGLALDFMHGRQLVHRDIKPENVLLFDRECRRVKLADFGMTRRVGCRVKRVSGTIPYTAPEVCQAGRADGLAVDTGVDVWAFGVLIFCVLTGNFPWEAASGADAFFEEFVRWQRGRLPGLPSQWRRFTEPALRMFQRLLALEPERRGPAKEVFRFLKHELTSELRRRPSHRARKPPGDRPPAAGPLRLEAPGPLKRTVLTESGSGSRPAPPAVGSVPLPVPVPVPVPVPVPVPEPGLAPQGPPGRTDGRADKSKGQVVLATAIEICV
Eukaryotic translation initiation factor 2-alpha kinase 1 (Homo sapiens), sequence (Q9BQI3 whole entry): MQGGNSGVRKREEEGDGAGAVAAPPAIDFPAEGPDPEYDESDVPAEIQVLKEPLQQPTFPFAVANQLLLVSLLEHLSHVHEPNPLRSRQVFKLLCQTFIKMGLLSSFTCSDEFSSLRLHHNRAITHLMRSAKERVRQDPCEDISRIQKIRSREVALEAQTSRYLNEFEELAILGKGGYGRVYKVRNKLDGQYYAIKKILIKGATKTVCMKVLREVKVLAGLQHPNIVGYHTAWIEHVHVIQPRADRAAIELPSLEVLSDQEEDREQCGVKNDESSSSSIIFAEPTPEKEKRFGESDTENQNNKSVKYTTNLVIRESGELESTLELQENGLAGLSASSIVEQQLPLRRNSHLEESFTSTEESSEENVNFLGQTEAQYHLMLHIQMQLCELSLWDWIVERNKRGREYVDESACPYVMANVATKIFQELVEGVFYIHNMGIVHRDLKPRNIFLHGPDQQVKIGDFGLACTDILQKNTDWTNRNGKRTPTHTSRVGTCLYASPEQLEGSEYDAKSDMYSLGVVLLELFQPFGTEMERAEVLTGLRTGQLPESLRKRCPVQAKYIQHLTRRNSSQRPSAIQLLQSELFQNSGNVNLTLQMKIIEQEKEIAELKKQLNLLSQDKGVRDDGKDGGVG
Casein kinase I isoform gamma-1 (Homo sapiens), sequence (Q9HCP0 whole entry, looked up, canonical isoform): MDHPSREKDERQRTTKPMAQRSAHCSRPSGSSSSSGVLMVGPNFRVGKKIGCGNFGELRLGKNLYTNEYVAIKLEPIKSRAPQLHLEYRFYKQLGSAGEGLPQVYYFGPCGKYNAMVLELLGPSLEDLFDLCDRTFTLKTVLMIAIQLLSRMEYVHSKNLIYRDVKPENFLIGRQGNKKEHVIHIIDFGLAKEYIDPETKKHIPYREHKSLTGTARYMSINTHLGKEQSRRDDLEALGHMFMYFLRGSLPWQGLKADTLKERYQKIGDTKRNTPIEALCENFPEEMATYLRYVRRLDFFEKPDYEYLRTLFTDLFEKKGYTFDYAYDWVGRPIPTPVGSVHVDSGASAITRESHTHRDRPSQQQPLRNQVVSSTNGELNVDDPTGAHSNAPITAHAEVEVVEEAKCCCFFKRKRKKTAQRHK

By inhibition is commonly meant the percentage by which the read-out fell short of the control. As to `CC(C)[C@H](NC(=O)c1cc(-c2cnn3cc(-c4ccc(OCCN5CCCCC5)cc4)cnc23)cs1)C(F)(F)F`, the fold change (FC) in assay [1] was determined as 0.06. In addition, the inhibition was 67% in assay [2], 26% in assay [3] and 0% in assay [4].

Turning to `O=C(N[C@@H](C1CC1)C(F)(F)F)c1cc(-c2cnn3cc(-c4ccc(F)cc4)cnc23)cs1`, the fold change (FC) in assay [5] and in assay [6] was 0 throughout. The inhibition in assay [7] is 15%.

In the case of `CNC(=O)c1ccccc1Oc1nc(Nc2cc(OC)c(OC)c(OC)c2)ncc1Br`, the inhibition in [8] is 5%. In addition, the fold change (FC) stood at 0 in assay [9] and 0.11 in assay [10].
